Experimental data published in ChEMBL document CHEMBL1240321, “Cyclostreptin binds covalently to microtubule pores and lumenal taxoid binding sites” (Nat Chem Biol, 2007).
The source made the active and inactive calls. The calls are words filed in the database; no cut-off is given here.

Tests used:
[1] = test system: PtK2; assay: Displacement of Flutax-2 from microtubule in potoroo PtK2 cells at 100 uM; details: Potorous tridactylus
[2] = Induction of mitotic cell cycle arrest in potoroo PtK2 cells assessed as accumulation of cells at G1/G0 phase at 5 uM treated for 7 hrs, washed followed by 48 hrs incubation by flow cytometry (Rvb= 65.8%); assay type: functional, Potorous tridactylus
[3] = Induction of mitotic cell cycle arrest in human A2780AD cells assessed as accumulation of cells at G2+M phase at 100 nM after 24 hrs by flow cytometry (Rvb= 20.5%); assay type: functional, A2780 ADR
[4] = Induction of mitotic cell cycle arrest in potoroo PtK2 cells assessed as accumulation of cells at SubG1 phase at 100 nM after 24 hrs by flow cytometry (Rvb= 0.9%); assay type: functional, Potorous tridactylus
[5] = Cytotoxicity against human A2780-1A9 cells; assay type: functional, cell-based
[6] = Induction of mitotic cell cycle arrest in potoroo PtK2 cells assessed as accumulation of cells at G1/G0 phase at 2 uM after 7 hrs by flow cytometry (Rvb= 60%); assay type: functional, Potorous tridactylus
[7] = Induction of mitotic cell cycle arrest in potoroo PtK2 cells assessed as accumulation of cells at SubG1 phase at 2 uM after 7 hrs by flow cytometry (Rvb= 2.4%); assay type: functional, Potorous tridactylus
[8] = Displacement of [3H]epothilone B from microtubule assessed as bound radioligand level at 20 uM treated before radioligand addition by competitive binding assay
[9] = Induction of mitotic cell cycle arrest in potoroo PtK2 cells assessed as accumulation of cells at SubG1 phase at 5 uM after 7 hrs by flow cytometry (Rvb= 2.4%); assay type: functional, Potorous tridactylus
[10] = Induction of mitotic cell cycle arrest in human A2780AD cells assessed as accumulation of cells at S phase at 100 nM after 24 hrs by flow cytometry (Rvb= 16.2%); assay type: functional, A2780 ADR
[11] = Binding affinity to beta-tubulin 219-243 amino acid sequence by mass spectroscopy
Procedure, shortened: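 Polymerized native microtubules (20 µM tubulin, 25 µM ligand, 30 min, 37 °C in GAB with 1 mM GTP) pelleted and washed, then digested with trypsin (2 h, 37 °C) or chymotrypsin (1 h, 25 °C). Peptides analysed by nano-HPLC triple-quadrupole MS with precursor ion scanning for the m/z 249.0 cyclostreptin fragment. Adduct stoichiometry taken from the 219–243 peptide signal.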

[12] = Binding affinity to microtubule
[13] = Induction of micronucleation in potoroo PtK2 cells at 5 uM after 7 hrs by flow cytometry; assay type: functional, Potorous tridactylus
[14] = test system: A2780; assay: Induction of mitotic cell cycle arrest in human A2780 cells assessed as accumulation of cells at S phase at 100 nM after 24 hrs by flow cytometry (Rvb= 17.5%); assay type: functional
[15] = test system: PtK2; assay: Induction of microtubule bundle formation in potoroo PtK2 cells at 5 uM after 7 hrs by flow cytometry; assay type: cell-based; details: Potorous tridactylus
[16] = Induction of mitotic cell cycle arrest in potoroo PtK2 cells assessed as accumulation of cells at G1/G0 phase at 2 uM treated for 7 hrs, washed followed by 16 hrs incubation by flow cytometry (Rvb= 59%); assay type: functional, Potorous tridactylus
[17] = Displacement of [3H]discodermolide from microtubule assessed as bound radioligand level at 20 uM treated before radioligand addition by competitive binding assay
[18] = Induction of mitotic cell cycle arrest in potoroo PtK2 cells assessed as accumulation at S phase at 2 uM treated for 7 hrs, washed followed by 16 hrs incubation by flow cytometry (Rvb= 16%); assay type: functional, Potorous tridactylus
[19] = Displacement of [3H]paclitaxel from microtubule assessed as bound radioligand level at 20 uM treated after radioligand addition by competitive binding assay
[20] = test system: A549; assay: Induction of mitotic cell cycle arrest in human A549 cells assessed as accumulation at S phase at 100 nM after 24 hrs by flow cytometry (Rvb= 16%); assay type: functional
[21] = Induction of mitotic cell cycle arrest in potoroo PtK2 cells assessed as accumulation of cells at G1/G0 phase at 100 nM after 24 hrs by flow cytometry (Rvb= 60.8%); assay type: functional, Potorous tridactylus
[22] = test system: A2780; assay: Induction of mitotic cell cycle arrest in human A2780 cells assessed as accumulation of cells at SubG1 phase at 100 nM after 24 hrs by flow cytometry (Rvb= 2.5%); assay type: functional
[23] = Induction of mitotic cell cycle arrest in potoroo PtK2 cells assessed as accumulation of cells at SubG1 phase at 2 uM treated for 7 hrs, washed followed by 48 hrs incubation by flow cytometry (Rvb= 1.1%); assay type: functional, Potorous tridactylus
[24] = Induction of mitotic cell cycle arrest in potoroo PtK2 cells assessed as accumulation at S phase at 100 nM after 24 hrs by flow cytometry (Rvb= 12%); assay type: functional, Potorous tridactylus
[25] = test system: A549; assay: Induction of mitotic cell cycle arrest in human A549 cells assessed as accumulation of cells at G1/G0 phase at 100 nM after 24 hrs by flow cytometry (Rvb= 39.2%); assay type: functional
[26] = Induction of mitotic cell cycle arrest in potoroo PtK2 cells assessed as accumulation of cells at G2+M phase at 2 uM treated for 7 hrs, washed followed by 16 hrs incubation by flow cytometry (Rvb= 23%); assay type: functional, Potorous tridactylus
[27] = target: T1, Tubulin (Homo sapiens) (UniProt P68371+Q9H4B7+P0DPH7+P68366+Q13509+Q71U36+P04350+Q3ZCM7+P07437+P68363+Q9BQE3+Q6PEY2+Q13885+Q9BVA1+Q9BUF5); assay: Binding affinity to tubulin in human A549 cells
[28] = Induction of micronucleation in potoroo PtK2 cells at 5 uM treated for 7 hrs followed by compound washout measured after 16 hrs by flow cytometry; assay type: functional, Potorous tridactylus
[29] = target: T1, Tubulin (Homo sapiens); assay: Induction of covalent modification of tubulin at Thr220 and Asn228 in human A549 cells by HPLC analysis; assay type: cell-based
Procedure, shortened: (§1)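 A549 monolayers exposed 24 h to 1 µM ligand or 0.1% DMSO. Tubulin purified from homogenate supernatant by one-step DEAE ion exchange (0.4 M KCl load, 0.8 M KCl elution) to 90% purity. Tryptic or chymotryptic digests analysed by HPLC-MRM with Q3 at m/z 249.0. Adduct fraction estimated from the areas of modified and unmodified peptide peaks.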

[30] = Induction of micronucleation in potoroo PtK2 cells at 2 uM after 7 hrs by flow cytometry; assay type: functional, Potorous tridactylus
[31] = test system: A549; assay: Binding affinity to beta-tubulin in human A549 cells at 1 uM after 24 hrs by HPLC analysis; assay type: cell-based
Procedure, shortened: as §1

[32] = test system: A2780; assay: Induction of mitotic cell cycle arrest in human A2780 cells assessed as accumulation of cells at G1/G0 phase at 100 nM after 24 hrs by flow cytometry (Rvb= 60%); assay type: functional
[33] = test system: A2780; assay: Induction of mitotic cell cycle arrest in human A2780 cells assessed as accumulation of cells at G2+M phase at 100 nM after 24 hrs by flow cytometry (Rvb= 20%); assay type: functional

CC1=C[C@H]2[C@@H](O)[C@H](C)[C@@H](O)[C@@H]2[C@H]2[C@@H]3C4=C5O[C@](C)(CC[C@@H](OC4=O)[C@H]5C)[C@@H]3C[C@@H]12 [CYCLOSTREPTIN]
Activity [1]: Active
Activity [2]: 9.4%
Activity [3]: 71%
Activity [4]: 4.6%
IC50 [5]: 0.044 µM
Activity [6]: 48%
Activity [7]: 2.6%
Activity [8]: 12%
Activity [9]: 2.3%
Activity [10]: 6%
Activity [11]: Active
Kd [12]: 0.049 µM
Activity [13]: 4%
Activity [14]: 10.6%
Activity [15]: 4%
Activity [16]: 20.5%
Activity [17]: 19%
Activity [18]: 17%
Activity [19]: 60%
Activity [20]: 9%
Activity [21]: 18.5%
Activity [22]: 16.3%
Activity [23]: 7.1%
Activity [24]: 14.8%
Activity [25]: 4%
Activity [26]: 59%
Activity [27]: Active
Activity [28]: 70%
Activity [29]: Active
Activity [30]: 4%
Activity [31]: Active
Activity [32]: 12.1%
Activity [33]: 61%
